Results on 10 compounds are retold here after ChEMBL document CHEMBL3046604, “Synthesis and fungistatic activity of new groups of 2,4-dihydroxythiobenzoyl derivatives against phytopathogenic fungi” (J Agric Food Chem, 2003).

Series [1] relates to Blumeria graminis. Kind of series: Fungistatic activity against Blumeria graminis infested wheat seedling assessed as inhibition of fungal infection at 500 ug/ml applied as spray after 7 to 14 days under green house conditions relative to control. It counts as functional. Put shortly:
(§1)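 Greenhouse test on healthy wheat seedlings with Erysiphe graminis. At the well-developed first-leaf stage, plants were sprayed with compound solution at 1000 or 500 µg/mL, 10 mL of solution per treatment, with three repeats in 9 cm paraffin cups.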

Series [2] concerns Blumeria graminis. In words: Fungistatic activity against Blumeria graminis infested wheat seedling assessed as inhibition of fungal infection at 1000 ug/ml applied as spray after 7 to 14 days under green house conditions relative to control. Format: functional. Summed up: as §1
Series [3] has as its system Phytophthora cactorum. In words: Fungistatic activity against Phytophthora cactorum assessed as mycelial growth inhibition at 20 ug/ml after 4 to 8 days relative to control. It counts as functional. As to conditions: read-out: GI. Put shortly: (§2)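 Compound solutions or suspensions were diluted into PDA agar to final 200 or 20 µg/mL and poured into Petri dishes. Once the agar set, mycelium-covered agar disks of the fungus were placed at three sites on the surface. Linear colony growth was measured after 4-8 days, depending on the culture. Inhibition J = [(C − T)/C] × 100 versus untreated control, reported on a four-degree scale.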

The subject of series [4] is Phytophthora cactorum. Kind of series: Fungistatic activity against Phytophthora cactorum assessed as mycelial growth inhibition at 200 ug/ml after 4 to 8 days relative to control. Format: functional. To be noted: read-out: GI. Put shortly: as §2
Series [5] has as its system Fusarium culmorum. Kind of series: Fungistatic activity against Fusarium culmorum assessed as mycelial growth inhibition at 20 ug/ml after 4 to 8 days relative to control. To be noted: read-out: GI. It counts as functional. Summed up:
as §2

The subject of series [6] is Fusarium culmorum. Kind of series: Fungistatic activity against Fusarium culmorum assessed as mycelial growth inhibition at 200 ug/ml after 4 to 8 days relative to control. As to conditions: read-out: GI. It counts as functional. Put shortly:
as §2

The subject of series [7] is Rhizoctonia solani. In words: Fungistatic activity against Rhizoctonia solani assessed as mycelial growth inhibition at 20 ug/ml after 4 to 8 days relative to control. It counts as functional. As to conditions: read-out: GI. Summed up:
as §2

Series [8] relates to Rhizoctonia solani. In words: Fungistatic activity against Rhizoctonia solani assessed as mycelial growth inhibition at 200 ug/ml after 4 to 8 days relative to control. Format: functional. To be noted: read-out: GI. Summed up: as §2
For series [9], the system named is Botrytis cinerea. Kind of series: Fungistatic activity against Botryotinia fuckeliana assessed as mycelial growth inhibition at 20 ug/ml after 4 to 8 days relative to control. It counts as functional. To be noted: read-out: GI. Put shortly: as §2
Series [10] relates to Alternaria alternata. Kind of series: Fungistatic activity against Alternaria alternata assessed as mycelial growth inhibition at 20 ug/ml after 4 to 8 days relative to control. Format: functional. As to conditions: read-out: GI. Summed up:
as §2

The subject of series [11] is Botrytis cinerea. Kind of series: Fungistatic activity against Botryotinia fuckeliana assessed as mycelial growth inhibition at 200 ug/ml after 4 to 8 days relative to control. To be noted: read-out: GI. It counts as functional. Put shortly:
as §2

Series [12] is described as follows: Lipophilicity, log K of the compound in methanol-water mixture by HPLC. It counts as physicochemical. Summed up:
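Reversed-phase HPLC on a Hypersil BDS C18 column (5 µm, 150 × 4.6 mm) with UV detection at 320 nm. Samples were dissolved in methanol. Mobile phase was methanol at varying volume fractions in 10 mM acetate buffer pH 4, run at 1 mL/min and room temperature. Dead time was taken from injection of acetone dissolved in water.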

In series [13] the test system is Alternaria alternata. Kind of series: Fungistatic activity against Alternaria alternata assessed as mycelial growth inhibition at 200 ug/ml after 4 to 8 days relative to control. It counts as functional. As to conditions: read-out: GI. Summed up:
as §2

Usually inhibition stands for the share of the control response that was lost under treatment.

Molecules are shown by their SMILES.

In the case of `N#CCc1nn(-c2ccccc2)c(NC(=S)c2ccc(O)cc2O)c1C#N`, the inhibition at 500 µg/mL in [1] came to 0%. Besides, in [2], the inhibition at 1000 µg/mL was 21%. In addition, the inhibition of growth at 20 µg/mL in series [3], in series [5], in [7], in [9] and in series [10] was 0% throughout. The inhibition of growth at 200 µg/mL in series [4] was 61%; in [6], 0%; in series [8], 21%; in series [11] it was 21%; in series [13] it was 41%. In addition, the “log K” value in series [12] came out at 0.373.

Regarding `Oc1ccc(C(=S)Nc2ccccc2-c2ccccc2)c(O)c1`, the inhibition at 500 µg/mL in series [1] was 0%. Moreover, the inhibition at 1000 µg/mL in series [2] stood at 21%. The inhibition of growth at 20 µg/mL in series [3] worked out at 41%; in [5], 0%; in series [7], 0%; in series [9], 0%; in series [10] it was 0%. Also, the inhibition of growth at 200 µg/mL stood at 81% in series [4]; 61% in series [6]; 61% in [8]; 61% in series [11]; 61% in [13]. Moreover, the “log K” value in [12] came to 0.118.

As for `Oc1ccc(C(=S)NN=C(c2ccccc2)c2ccccc2)c(O)c1`, the inhibition at 500 µg/mL in [1] stood at 0%. Besides, in series [2], the inhibition at 1000 µg/mL is 21%. The inhibition of growth at 20 µg/mL in series [3], in [5], in [7], in series [9] and in series [10] was 0% in each case. Besides, the inhibition of growth at 200 µg/mL in [4] amounted to 41%; in series [6], 0%; in series [8] it was 0%; in [11], 0%; in series [13] it was 41%. For the same compound, in series [12], the “log K” value stood at 0.642.

Take `CCOC(=O)Cc1csc(NC(=S)c2ccc(O)cc2O)n1`: the inhibition at 500 µg/mL in series [1] stood at 0%. Besides, the inhibition at 1000 µg/mL in [2] amounted to 21%. The inhibition of growth at 20 µg/mL in [3], in series [5], in series [7], in [9] and in series [10] was 0% throughout. Further, the inhibition of growth at 200 µg/mL turned out to be 41% in series [4]; 0% in series [6]; 0% in [8]; 0% in series [11]; 21% in series [13]. For the same compound, the “log K” value in series [12] was determined as 0.048.

As to `Oc1ccc(C(=S)Nc2ccc(OCc3ccccc3)cc2)c(O)c1`, the inhibition at 500 µg/mL in series [1] came to 0%. Moreover, the inhibition at 1000 µg/mL in series [2] amounted to 21%. Moreover, the inhibition of growth at 20 µg/mL turned out to be 0% in series [3]; 0% in [5]; 0% in [7]; 21% in [9]; 0% in [10]. For the same compound, the inhibition of growth at 200 µg/mL is 41% in series [4]; 21% in series [6]; 41% in series [8]; 61% in series [11]; 61% in series [13]. Besides, the “log K” value in series [12] is given as 0.423.

Take `Oc1ccc(C(=S)NNC(=S)Nc2cccc(Cl)c2)c(O)c1`: the inhibition at 500 µg/mL in series [1] was found to be 0%. The inhibition at 1000 µg/mL in [2] came out at 0%. For the same compound, the inhibition of growth at 20 µg/mL in [3], in [5], in [7], in series [9] and in [10] was 0% in each case. The inhibition of growth at 200 µg/mL in series [4] turned out to be 61%; in series [6], 0%; in [8], 0%; in series [11], 0%; in series [13] it was 0%. Moreover, the “log K” value in series [12] is 0.229.

`Oc1ccc(C(=S)n2c(Cl)nc3ccccc32)c(O)c1`: the inhibition at 500 µg/mL in series [1] is 0%. Also, in series [2], the inhibition at 1000 µg/mL is 41%. Moreover, the inhibition of growth at 20 µg/mL in series [3] turned out to be 21%; in [5] it was 0%; in series [7], 21%; in series [9], 0%; in series [10], 21%. Also, the inhibition of growth at 200 µg/mL in series [4], in series [6], in [8], in series [11] and in [13] was 81% in each case. Besides, the “log K” value in [12] is reported as 0.378.

On to `Oc1ccc(C(=S)Nc2cc(C(F)(F)F)ccc2N2CCOCC2)c(O)c1`, for which the inhibition at 500 µg/mL in series [1] turned out to be 0%. Besides, in series [2], the inhibition at 1000 µg/mL was 0%. For the same compound, the inhibition of growth at 20 µg/mL in series [3], in series [5], in series [7], in series [9] and in [10] was 0% in each case. For the same compound, the inhibition of growth at 200 µg/mL was found to be 41% in series [4]; 21% in series [6]; 0% in [8]; 21% in series [11]; 21% in series [13]. Besides, in series [12], the “log K” value was 0.035.

For `Oc1ccc(C(=S)NN=C2c3ccccc3-c3ccccc32)c(O)c1`, the inhibition at 500 µg/mL in series [1] turned out to be 0%. Moreover, the inhibition at 1000 µg/mL in series [2] was determined as 0%. Moreover, the inhibition of growth at 20 µg/mL in series [3], in series [5], in series [7], in [9] and in series [10] was 0% each time. For the same compound, the inhibition of growth at 200 µg/mL came out at 41% in [4]; 0% in series [6]; 0% in series [8]; 21% in series [11]; 41% in [13]. Moreover, the “log K” value in series [12] is 0.232.

For the compound `Oc1ccc(C(=S)Nc2ccccc2Sc2ccc(Cl)cc2)c(O)c1`, the inhibition at 500 µg/mL in [1] was 0%. In addition, the inhibition at 1000 µg/mL in series [2] turned out to be 0%. Also, the inhibition of growth at 20 µg/mL in series [3], in series [5], in series [7], in series [9] and in [10] was 0% in each case. Besides, the inhibition of growth at 200 µg/mL amounted to 0% in series [4]; 21% in [6]; 21% in series [8]; 0% in series [11]; 41% in series [13]. The “log K” value in series [12] turned out to be 0.446.
